Assay results reported in ChEMBL document CHEMBL3580644, “Synthesis of piperlongumine analogues and discovery of nuclear factor erythroid 2-related factor 2 (Nrf2) activators as potential neuroprotective agents” (J Med Chem, 2015).
Active and inactive are the calls of the source. The calls are words filed in the database; no cut-off is given here.

Key:
PC-12 [1] = experiment: Cytoprotection activity against 6-OHDA-induced cytotoxicity in rat PC12 cells assessed as cell viability at 10 and 20 uM pre-incubated for 24 hrs before 6-OHDA exposure for 12 hrs by LDH release assay; type: functional, cell-based
PC-12 [2] = experiment: Cytoprotection activity against 6-OHDA-induced oxidative stress in rat PC12 cells assessed as Trx activity at pre-incubated for 24 hrs before 6-OHDA exposure for 12 hrs by recombinant rat TrxR1 based assay; type: functional, cell-based
How it was run: (§1)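 Cellular Trx activity: extract with 20 μg protein incubated 30 min at 37 °C in 100 mM Tris-HCl pH 7.4 with 0.3 mM insulin, 660 μM NADPH, 3 mM EDTA, 60 nM recombinant rat TrxR1; stopped with 1 mM DTNB in 6 M guanidine-HCl pH 8.0; A412 minus TrxR-free blank; % of DMSO control.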

PC-12 [3] = experiment: Reduction in cytosolic Nrf2 protein level in rat PC12 cells at 20 uM incubated for 2 to 8 hrs by Western blotting method; type: functional, cell-based
How it was run: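 Seeded at 1×10^6 cells per 60-mm dish for 24 h, PC12 cells were treated with 20 μM compound for 0, 2, 4 and 8 h. Whole-cell, cytosolic and nuclear protein extracts were then prepared and Nrf2 probed by Western blot.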

[4] = Cytotoxicity against human L02 cells assessed as reduction in cell viability at 20 uM to 100 uM incubated for 24 hrs by MTT assay; type: cell-based; settings: l02, 24 h
PC-12 [5] = experiment: Induction of antioxidant genes expression in rat PC12 cells assessed as increase in HO1 mRNA level at 20 uM incubated for 6 hrs by qRT-PCR method; type: functional, cell-based
How it was run: (§2)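 PC12 cells, 1×10^6 per 60-mm dish, 1 day, then 20 μM compound for 0, 3, 6 and 12 h; total RNA isolated, quantified by 260/280 absorbance; mRNA by real-time RT-PCR normalized to GAPDH; mean ± SD of three independent experiments versus 0 h.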

PC-12 [6] = experiment: Induction of antioxidant defense system in rat PC12 cells assessed as increase in GSH level incubated for 24 hrs; type: functional, cell-based
How it was run: (§3)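 Total glutathione: cells extracted in KPE buffer (0.1% Triton X-100, 0.6% sulfosalicylic acid, 5 mM EDTA, 0.1 M PBS pH 7.5), sonicated on ice, centrifuged 3000 g 4 min at 4 °C; supernatant assayed enzymatically. PC12 cells 1×10^6 in 60-mm dishes, compound 24 h; stress lines add 500 μM H2O2 or 200 μM 6-OHDA 12 h.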

PC-12 [7] = experiment: Cytoprotection activity against H2O2-induced oxidative stress in rat PC12 cells assessed as Trx activity at pre-incubated for 24 hrs before H2O2 exposure for 12 hrs by recombinant rat TrxR1 based assay; type: functional, cell-based; how it was run: as §1
PC-12 [8] = experiment: Induction of antioxidant genes expression in rat PC12 cells assessed as increase in GCLM mRNA level at 20 uM incubated for 6 hrs by qRT-PCR method; type: functional, cell-based; how it was run: as §2
[9] = Antioxidant activity assessed as ABTS radical scavenging activity at 20 uM incubated for 30 mins by spectrophotometry; type: physicochemical; settings: 0.5 h
[10] = Cytoprotection activity against H2O2-induced cytotoxicity in rat PC12 cells assessed as increase in cell viability at 20 uM pre-incubated for 24 hrs before H2O2 exposure for 12 hrs by MTT assay; type: functional, PC-12
PC-12 [11] = experiment: Cytoprotection activity against H2O2-induced cytotoxicity in rat PC12 cells assessed as cell viability at 20 uM pre-incubated for 24 hrs before H2O2 exposure for 12 hrs by MTT assay; type: functional, cell-based
PC-12 [12] = experiment: Induction of antioxidant genes expression in rat PC12 cells assessed as increase in Trx1 mRNA level at 20 uM incubated for 6 hrs by qRT-PCR method; type: functional, cell-based; how it was run: as §2
PC-12 [13] = experiment: Induction of antioxidant defense system in rat PC12 cells assessed as increase in NQO1 activity level incubated for 24 hrs by DCPIP dye reduction based spectrophotometry; type: functional, cell-based
How it was run: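 NQO1: PC12 lysate in RIPA buffer, 5 μg protein into 20 mM Tris-HCl pH 7.4, 200 μM NADH, 40 μM DCPIP; A600 decrease read every 8 s for 2 min at room temperature ± 20 μM dicoumarol; dicoumarol-inhibitable rate used, expressed as % of DMSO control. Cells pretreated 24 h; stress lines then 500 μM H2O2 or 200 μM 6-OHDA 12 h.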

[14] = Antioxidant activity assessed as DPPH radical scavenging activity at 20 uM incubated for 30 mins by spectrophotometry; type: physicochemical; settings: 0.5 h
PC-12 [15] = experiment: Induction of antioxidant defense system in rat PC12 cells assessed as increase in TrxR activity level incubated for 24 hrs by Escherichia coli Trx based assay; type: functional, cell-based
How it was run: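 Cellular TrxR activity: extract with 20 μg protein incubated 30 min at 37 °C in 100 mM Tris-HCl pH 7.4 containing 0.3 mM insulin, 660 μM NADPH, 3 mM EDTA, 4 μM E. coli Trx; stopped with 1 mM DTNB in 6 M guanidine-HCl pH 8.0; A412 minus Trx-free blank; % of DMSO control.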

PC-12 [16] = experiment: Cytoprotection activity against H2O2-induced cytotoxicity in rat PC12 cells assessed as cell viability at 10 and 20 uM pre-incubated for 24 hrs before H2O2 exposure for 12 hrs in presence of non-trageting shRNA by MTT assay; type: functional, cell-based
PC-12 [17] = experiment: Cytoprotection activity against H2O2-induced oxidative stress in rat PC12 cells assessed as GSH level at pre-incubated for 24 hrs before H2O2 exposure for 12 hrs; type: functional, cell-based; how it was run: as §3

Activity [9] | Activity [14] | Compound | Activity (PC-12 [1]) | Activity (PC-12 [2]) | Activity (PC-12 [3]) | Activity [4] | Activity (PC-12 [5]) | Activity (PC-12 [6]) | Activity (PC-12 [7]) | Activity (PC-12 [8]) | Activity [10] | Activity (PC-12 [11]) | Activity (PC-12 [12]) | Activity (PC-12 [13]) | Activity (PC-12 [15]) | Activity (PC-12 [16]) | Activity (PC-12 [17])
Not Active | Not Active | COc1ccc(/C=C/C(=O)N2CCCC2=O)cc1 | Active | Active | Active | Non-toxic | Active | Active | Active | Active | 80% | Active | Active | Active | Active | Active | Active
Not Active | Not Active | COc1cc(/C=C/C(=O)N2CCCCC2=O)cc(OC)c1OC | Active | Active | Active | Non-toxic | Active | Active | Active | Active | 75% | Active | Active | Active | Active | Active | Active
